Screens from PubChem.
A1 apoptosis 2 – A1 inhibitors via caspase activation, primary screen, cell-based, luminescence, HTS, two replicates | caspase activation, % (no concentration beside the values) | 24,000 tested, under 10 active | MEF A1-2A-BIM cells, caspase-Glo luminescence, 3 h; percent of clofoctol response, DMSO zero; in the data active means caspase activation above about 5.9%; inconclusive means no clear call, values can overlap the other calls; inactive means below about 2.2%
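Test system – A1-2A-BIM-expressing MEF cells · Input – 2500 cells/well · Medium – RPMI-1640 growth medium with 10% FBS · Compound dosing – 50 nL pinned compound · Timing – 3 h compound exposure at 37 °C · Technique – Caspase-Glo luminescence (DEVD substrate) · Evaluation – Caspase-3/7 activity from luminescence increase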
T cruzi HTS – inhibitors of intracellular Trypanosoma cruzi, primary screen, cell-based, plate reader, single point, set 2 | intracellular Trypanosoma cruzi in host cells | activity score (inhibition), % at 5.01 µM | 4.9% of 22,000 active | AID 651903, 2012; in the data active means activity score above about 55%; inconclusive means no clear call, values can overlap the other calls;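 further: parasites and compound incubated about four days before reading; 0% = median of neutral control wells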
INS-1E ATP HTS – protection of INS-1E cells from cytokine death, primary screen, ATP luminescence, single point | INS-1E cytokine-induced death, 48 h; normalised: neutral wells 0, positive control 100 | protection from cytokine-induced ATP loss, % at 10 µM | 0.1% of 20,000 active | AID 488910, 2010;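 active means mean replicate protection from cytokine-induced ATP loss at least 50% and at least 75% of replicates each reaching 50%; inconclusive means meets only one of the two criteria, mean or replicate share; inactive means fails both the mean and replicate share criteria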
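Assay system: INS-1E rat cells / Quantity: 8000 cells per well / Medium: RPMI without phenol red, 5% FBS / Probe or stimulus: three-cytokine cocktail (IFN-γ, TNF-α, IL-1β) / Dosing: one compound concentration, pin transfer / Timing: 48 h co-treatment, 10 min post-lysis read / Technique: CellTiter-Glo luminescence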
Active calls of the source: *; u = inconclusive; x = no result shown. The sample as a whole holds a higher share of hits than the screen did.

SMILES	A1 apoptosis 2	T cruzi HTS	INS-1E ATP HTS
C[C@H]1CN([C@@H](C)CO)C(=O)c2cccc(NC(=O)c3ccncc3)c2O[C@@H]1CN(C)C(=O)Nc1cccc2ccccc12	1	5	8
O=C(N/N=C/c1ccc(N2CCCC2)cc1)c1ccccn1	0	-2	-24
C[C@@H]1CN([C@@H](C)CO)C(=O)c2cccc(NC(=O)CCCCCC(=O)Nc3ccccc3N)c2O[C@H]1CN(C)CC1CC1	x	60*	11
Cc1noc(C)c1NC(=O)Nc1cccc2c1O[C@@H](CN(C)S(C)(=O)=O)[C@H](C)CN([C@H](C)CO)C2=O	x	-34	4
C[C@@H]1CCCCO[C@H](CN(C)Cc2ccc(C(=O)Nc3ccccc3N)cc2)[C@@H](C)CN([C@H](C)CO)C(=O)c2cc(NS(=O)(=O)c3ccc(Cl)cc3)ccc2O1	x	78*	39
O=C(CCCCCC(=O)N/N=C/c1c[nH]c2ccccc12)NO	x	-1	91*
C[C@@H]1CCCCO[C@@H](CN(C)C(=O)Nc2ccc(C(F)(F)F)cc2)[C@@H](C)CN([C@H](C)CO)C(=O)c2cc(NS(=O)(=O)c3cccs3)ccc2O1	0	57*	-13
O=C(CCCCCCC(=O)Nc1ccccc1O)N/N=C/c1ccccc1[N+](=O)[O-]	x	-1	2
C[C@H](CO)N1C[C@H](C)[C@H](CN(C)Cc2ccc(C(=O)Nc3ccccc3N)cc2)Oc2c(NC(=O)NC3CCCCC3)cccc2C1=O	-1	58*	-9
O=C(Nc1ccccc1[N+](=O)[O-])c1ccc(CNc2nccc(-c3cccnc3)n2)cc1	1	x	x
O=C(NO)c1cccc(C(=O)N/N=C/c2ccc(O)c(F)c2)c1	x	-14	0
COc1ccc(C#Cc2ccc3c(c2)[C@]2(C(=O)N3)[C@H](C(=O)O)[C@H]3C(=O)O[C@H](c4ccccc4)[C@H](c4ccccc4)N3[C@@H]2c2ccc(OCCO)cc2)cc1	-1	x	x
O=C(CCCCCCC(=O)Nc1ccccc1O)N/N=C/c1cccc(B(O)O)c1	0	-6	-8
C=CCN1C(=O)[C@]2(O[C@H](CCO)[C@@H]([Si](C)(C)c3ccc(OC)cc3)[C@@H]2C)c2cc(I)ccc21	9.0*	x	x
COC(=O)[C@H]1N=C(c2ccc(OCCCO)cc2)O[C@H]1c1ccccc1N=[N+]=[N-]	-8	x	x
C[C@@H]1CN([C@H](C)CO)C(=O)Cc2cc(NC(=O)CCCCCC(=O)Nc3ccccc3N)ccc2O[C@@H]1CN(C)Cc1ccc(-c2ccccc2)cc1	x	-28	5
C[C@H]1CN([C@@H](C)CO)C(=O)c2cc(NC(=O)Nc3ccc(F)cc3)ccc2O[C@H]1CN(C)C(=O)Nc1ccc(C(F)(F)F)cc1	x	9	-26
C[C@@H]1CN([C@H](C)CO)C(=O)Cc2cc(NS(=O)(=O)c3cccs3)ccc2O[C@@H]1CN(C)Cc1ccc(-c2ccccc2)cc1	x	44	-14
COc1ccc(S(=O)(=O)Nc2ccc3c(c2)CC(=O)N([C@H](C)CO)C[C@H](C)[C@H](CN(C)Cc2ccc(Cl)c(Cl)c2)O3)cc1	x	40	0
COc1ccc(C#Cc2ccc3c(c2)[C@]2(C(=O)N3)[C@H](c3ccc(O)cc3)N3[C@H](c4ccccc4)[C@H](c4ccccc4)OC(=O)[C@H]3[C@@H]2C(N)=O)cc1	1	x	x
C[C@H](CO)N1C[C@H](C)[C@H](CN(C)C(=O)Nc2cccc3ccccc23)Oc2ncc(-c3ccc(F)cc3)cc2C1=O	1	33	-3
C[C@H]1CN([C@@H](C)CO)C(=O)c2cccc(NC(=O)CCCCCC(=O)Nc3ccccc3N)c2O[C@@H]1CN(C)CC1CC1	2	77*	19
O=C(CCCCCC(=O)N/N=C/C=C/c1ccccc1)NO	-1	x	x
C[C@@H]1CN([C@H](C)CO)C(=O)c2cccc(NC(=O)C3CCCCC3)c2O[C@@H]1CN(C)Cc1ccc(C(=O)Nc2ccccc2N)cc1	-1	x	x
C[C@H](CO)N1C[C@H](C)[C@@H](CN(C)C(=O)Nc2ccc(C(F)(F)F)cc2)Oc2c(NC(=O)Nc3ccc(C(F)(F)F)cc3)cccc2C1=O	-1	78*	-73
SMILES	A1 apoptosis 2	T cruzi HTS	INS-1E ATP HTS
O=C1CSC(c2ccccc2)N1c1cccc(Cl)c1 (stereo not drawn)	1	x	x
C#CCNC(=O)C1=C[C@H](c2ccc(C#C)cc2)[C@@H](CCCO)[C@H](OCC)O1	-1	x	x
C[C@H]1CN([C@@H](C)CO)C(=O)Cc2cc(NC(=O)Nc3cccc4ccccc34)ccc2O[C@@H]1CN(C)Cc1ccc(Cl)c(Cl)c1	x	60*	-22
C[C@@H]1CN([C@@H](C)CO)C(=O)c2cc(N(C)C)ccc2O[C@@H]1CN(C)Cc1ccc(Cl)c(Cl)c1	x	64*	-11
C[C@@H]1CN([C@@H](C)CO)C(=O)Cc2cc(NC(=O)Cc3cn(C)c4ccccc34)ccc2O[C@@H]1CN(C)Cc1ccc(C(F)(F)F)cc1	-1	63*	0
C[C@@H]1CN([C@H](C)CO)C(=O)c2cc(NC(=O)Nc3cccc4ccccc34)ccc2O[C@@H]1CN(C)Cc1ccc(C(F)(F)F)cc1	0	75*	-11
COC(=O)C(CC#Cc1ccc2c(c1)[C@]1(C(=O)N2)[C@H](c2ccc(OCCO)cc2)N2[C@H](c3ccccc3)[C@H](c3ccccc3)OC(=O)[C@H]2[C@@H]1C(N)=O)C(=O)OC	0	x	x
COc1ccc(S(=O)(=O)Nc2ccc3c(c2)C(=O)N([C@H](C)CO)C[C@H](C)[C@H](CN(C)Cc2ccc(C(F)(F)F)cc2)OCCCC[C@@H](C)O3)cc1	x	65*	1
C[C@H](CO)N1C[C@H](C)[C@H](CN(C)S(=O)(=O)c2ccc(F)cc2)Oc2ncc(-c3cccc(F)c3)cc2C1=O	0	28	x
O=C(CCCCCCC(=O)Nc1ccccc1O)N/N=C/c1ccc2c(c1)OCCO2	x	13	9
OCc1ccc(COc2ccc3ccncc3c2)cc1	-2	x	x
OCc1ccc(-c2ccncc2)cc1	1	x	x
Cc1noc(C)c1S(=O)(=O)Nc1ccc2c(c1)C(=O)N([C@@H](C)CO)C[C@@H](C)[C@H](CN(C)Cc1ccc3c(c1)OCO3)O2	x	1	0
COc1ccc(S(=O)(=O)Nc2ccc3c(c2)CC(=O)N([C@@H](C)CO)C[C@@H](C)[C@H](CN(C)Cc2ccccc2)O3)cc1	-1	x	x
C[C@@H]1CN([C@@H](C)CO)C(=O)c2cccc(NC(=O)Nc3ccccc3)c2O[C@@H]1CN(C)Cc1ccc(C(=O)Nc2ccccc2N)cc1	x	66*	46
OC[C@@H]1[C@H]2c3ccccc3OC1(CO)N=C1SCCCN12	0	x	x
